Assay results as given in ChEMBL document CHEMBL1132260, “Antitumor agents. 194. Synthesis and biological evaluations of 4-beta-mono-, -di-, and -trisubstituted aniline-4'-O-demethyl-podophyllotoxin and related compounds with improved pharmacological profiles” (J Med Chem, 1999).

Experiments:
[1] = The compound was tested for cytotoxic activity against KB cell line by clonogenic cell survival assay.; type: cell-based; conditions: human, KB cells; read-out: LD50 (the source's name)
How it was run: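 KB cells were exposed to a range of concentrations for 3 h, then replated. Colony formation and plating efficiency were counted. LD50 (50% fall in plating efficiency vs untreated control) was read graphically. There were three independent experiments.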

[2] = target: T1, DNA topoisomerase II (Homo sapiens) (UniProt P11388+Q02880); test: The compound was tested for inhibitory activity against human DNA topoisomerase-2.; type: protein assay
How it was run: (§1)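 Human topoisomerase II (p170 isoform, 0.25 U) was assayed by P4 DNA unknotting. The buffer was 50 mM Tris-HCl pH 7.5, 100 mM KCl, 10 mM MgCl2, 0.5 mM DTT, 0.5 mM EDTA and 1 mM ATP, with BSA. Reactions ran 1 h at 37 °C, were stopped with SDS-sucrose, then run on 0.7% agarose and stained with ethidium bromide. Inhibition was scored by eye. IC100 is the concentration giving complete inhibition.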

KB [3] = test: Cellular protein-DNA complex breaking activity against KB cells labeled with tritiated thymidine.; type: functional, Homo sapiens
How it was run: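 KB cells were labelled overnight with tritiated thymidine, chased 2 h, then exposed in triplicate to test agent for 1 h. Protein–DNA complexes were read as potassium-SDS precipitable radioactivity and expressed as fold over untreated control.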

A549 = test: The compound was tested for tumor cell growth inhibitory activity against human lung carcinoma (A549) cell line.; type: functional; conditions: A549, read-out: ED50
How it was run: (§2)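 For the SRB growth assay, cells were grown in RPMI-1640 with 10% FBS and kanamycin at 37 °C under 5% CO2. Drug exposure was 3 days, with DMSO ≤2% final. Absorbance was read at 562 nm. ED50 (50% absorbance reduction vs untreated) was interpolated from dose–response data. Tests were run in triplicate.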

KB [4] = test: The compound was tested for tumor cell growth inhibitory activity against human etoposide (KB-7d) cell line.; type: functional; conditions: read-out: ED50 (the source's name); how it was run: as §2
MCF7 = test: The compound was tested for tumor cell growth inhibitory activity against human breast cancer (MCF-7) cell line.; type: functional; conditions: MCF7, read-out: ED50; how it was run: as §2
HCT-8 = test: The compound was tested for tumor cell growth inhibitory activity against human ileocecal carcinoma (HCT-8) cell line; type: functional; conditions: HCT-8, read-out: ED50; how it was run: as §2
CAKI-1 = test: The compound was tested for tumor cell growth inhibitory activity against human renal cancer(CAKI-1) cell line; type: functional; conditions: CAKI-1, read-out: ED50; how it was run: as §2
KB [5] = test: The compound was tested for tumor cell growth inhibitory activity against human KB-7d cell line resistant to etoposide; type: functional; conditions: read-out: ED50 (the source's name); how it was run: as §2
[6] = target: T1, DNA topoisomerase II (Homo sapiens); test: The compound was tested for inhibitory activity against human DNA topoisomerase II; type: protein assay; how it was run: as §1
KB [7] = test: The compound was tested for tumor cell growth inhibitory activity against human KB-vin20c cell line resistant to vincristine; type: functional; conditions: read-out: ED50 (the source's name); how it was run: as §2
Mus musculus [8] = test: The compound was tested for antitumor activity against (P388/0) Leukemia cells in mice. with a dosage of 40.0 mg/Kg/dose. activity is expressed as net log change in tumor burden.; type: functional, Leukemia cell
How it was run: (§3)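 The P388/0 leukaemia was implanted ip in female CD2F1 mice. Treatment was iv on a Q4D×3 schedule, injected at 0.1 cm³/10 g body weight. Agents were given in saline or in 10% DMSO/35% PEG 300/5% Tween 80/50% D5W, against a saline control. Median day of death, %ILS and net log change in tumour burden (at end of treatment) were recorded. The work was done at a contract lab.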

Mus musculus [9] = test: The compound was tested for antitumor activity against Subcutaneous Mammary Tumor MCF-7 cells. with a dosage of 40.0 mg/Kg/dose. activity is expressed as days to tumor doubling.; type: functional, MCF7
How it was run: (§4)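 MCF-7 human mammary tumour cells were implanted sc in female athymic nude mice. Dosing was iv on a Q4D×3 schedule at 0.1 cm³/10 g body weight, using saline or a DMSO/PEG 300/Tween 80/D5W vehicle, with a saline control. The endpoint was days to tumour doubling.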

Mus musculus [10] = test: The compound was tested for antitumor activity against Subcutaneous Mammary Tumor MCF-7 cells. with a dosage of 27.0 mg/Kg/dose. activity is expressed as days to tumor doubling.; type: functional, MCF7; how it was run: as §4
Mus musculus [11] = test: The compound was tested for antitumor activity against (P388/0) Leukemia cells in mice. with a dosage of 10.0 mg/Kg/dose. activity is expressed as %ILS.; type: functional; conditions: Leukemia cell; how it was run: as §3
Mus musculus [12] = test: The compound was tested for antitumor activity against (P388/0) Leukemia cells in mice. with a dosage of 27.0 mg/Kg/dose. activity is expressed as median day of death.; type: functional, Leukemia cell; how it was run: as §3
Mus musculus [13] = test: The compound was tested for antitumor activity against (P388/0) Leukemia cells in mice. with a dosage of 27.0 mg/kg/dose. activity is expressed as %ILS.; type: functional; conditions: Leukemia cell; how it was run: as §3
Mus musculus [14] = test: The compound was tested for antitumor activity against (P388/0) Leukemia cells in mice. with a dosage of 10.0 mg/Kg/dose. activity is expressed as median day of death.; type: functional, Leukemia cell; how it was run: as §3
Mus musculus [15] = test: The compound was tested for antitumor activity against (P388/0) Leukemia cells in mice. with a dosage of 40.0 mg/Kg/dose; type: functional, Leukemia cell; how it was run: as §3
Mus musculus [16] = test: The compound was tested for antitumor activity against (P388/0) Leukemia cells in mice. with a dosage of 40.0 mg/Kg/dose. activity is expressed as %ILS.; type: functional; conditions: Leukemia cell; how it was run: as §3
Mus musculus [17] = test: The compound was tested for antitumor activity against (P388/0) Leukemia cells in mice. with a dosage of 27.0 mg/Kg/dose. activity is expressed as net log change in tumor burden.; type: functional, Leukemia cell; how it was run: as §3
Mus musculus [18] = test: The compound was tested for antitumor activity against (P388/0) Leukemia cells in mice. with a dosage of 10.0 mg/Kg/dose. activity is expressed as net log change in tumor burden.; type: functional, Leukemia cell; how it was run: as §3

| SMILES | CC50 [1] | IC100 [2] | Complex formation (KB [3]) | EC50 (A549) | EC50 (KB [4]) | EC50 (MCF7) | EC50 (HCT-8) | EC50 (CAKI-1) | EC50 (KB [5]) | IC100 [6] | EC50 (KB [7]) | other results |
| --- | --- | --- | --- | --- | --- | --- | --- | --- | --- | --- | --- | --- |
| COc1ccc(N[C@@H]2c3cc4c(cc3[C@@H](c3cc(OC)c(O)c(OC)c3)[C@H]3C(=O)OC[C@@H]32)OCO4)c([N+](=O)[O-])c1 | > 20 µM | > 100 µM | 15% | 1.7 µM | 740 µM | 2.5 µM | 2 µM | 0.63 µM |  |  |  |  |
| COc1cc([C@@H]2c3cc4c(cc3[C@@H](Nc3ccc(-c5nc6ccccc6[nH]5)cc3)[C@H]3COC(=O)[C@H]23)OCO4)cc(OC)c1O | 0.2 µM |  | 128% | 0.23 µM |  | 0.85 µM | 0.63 µM | 0.35 µM | 450 µM | 10 µM | 1.4 µM |  |
| COc1cc([N+](=O)[O-])c(OC)cc1N[C@@H]1c2cc3c(cc2[C@@H](c2cc(OC)c(O)c(OC)c2)[C@H]2C(=O)OC[C@@H]21)OCO3 |  |  | 4.4% | 21.5 µM |  |  | > 50 µM | 45 µM | 37 µM | > 100 µM | 20 µM |  |
| COc1cc([C@@H]2c3cc4c(cc3[C@@H](Nc3cc([N+](=O)[O-])cc([N+](=O)[O-])c3)[C@H]3COC(=O)[C@H]23)OCO4)cc(OC)c1O |  | > 100 µM | 20% | > 40 µM | 17500 µM | > 5 µM | 26 µM | 10 µM |  |  |  |  |
| COc1ccc([N+](=O)[O-])cc1N[C@@H]1c2cc3c(cc2[C@@H](c2cc(OC)c(O)c(OC)c2)[C@H]2C(=O)OC[C@@H]21)OCO3 | > 20 µM | > 100 µM | 12% | 2.25 µM | 1800 µM | 2.4 µM | 4.8 µM | 2.5 µM |  |  |  |  |
| COc1cc([C@@H]2c3cc4c(cc3[C@@H](O[C@@H]3O[C@@H]5CO[C@@H](C)O[C@H]5[C@H](O)[C@H]3O)[C@H]3COC(=O)[C@H]23)OCO4)cc(OC)c1O [ETOPOSIDE] | 20 µM |  | 100% | 1.95 µM |  | > 5 µM | > 5 µM | 2.2 µM | 23.8 µM |  | 30.6 µM | Net log change in tumor burden (Mus musculus [8]): -5.5; Days to tumor doubling (Mus musculus [9]): >24.1; Days to tumor doubling (Mus musculus [10]): 18.5; ILS at 10 mg/kg/day (Mus musculus [11]): 90%; Day of death (Mus musculus [12]): 23; ILS at 27 mg/kg/day (Mus musculus [13]): 130%; Day of death (Mus musculus [14]): 19; Day of death (Mus musculus [15]): 26; ILS at 40 mg/kg/day (Mus musculus [16]): 160%; Net log change in tumor burden (Mus musculus [17]): -3.4; Net log change in tumor burden (Mus musculus [18]): -0.7 |
| COc1cc(N[C@@H]2c3cc4c(cc3[C@@H](c3cc(OC)c(O)c(OC)c3)[C@H]3C(=O)OC[C@@H]32)OCO4)c(C)cc1[N+](=O)[O-] |  |  | 3.5% | > 50 µM |  |  | > 50 µM | > 50 µM |  | > 100 µM |  |  |
| COc1cc([N+](=O)[O-])ccc1N[C@@H]1c2cc3c(cc2[C@@H](c2cc(OC)c(O)c(OC)c2)[C@H]2C(=O)OC[C@@H]21)OCO3 | > 20 µM | > 100 µM | 83% | 0.63 µM | 4000 µM | 5 µM | > 10 µM | 1.1 µM |  |  |  |  |
| COc1cc([C@@H]2c3cc4c(cc3[C@H](Nc3cc([N+](=O)[O-])cc([N+](=O)[O-])c3)[C@H]3COC(=O)[C@H]23)OCO4)cc(OC)c1O |  | > 100 µM | 8% | > 5 µM | 7600 µM | 2.5 µM | > 5 µM | > 10 µM |  |  |  |  |
| COc1cc([C@@H]2c3cc4c(cc3[C@@H](Nc3ccc([N+](=O)[O-])cc3)[C@H]3COC(=O)[C@H]23)OCO4)cc(OC)c1O | 1 µM | 10 µM | 122% |  |  | 28.5 µM | 8.5 µM | 1.5 µM |  |  |  |  |
| COc1cc([C@@H]2c3cc4c(cc3[C@@H](Nc3nc5ccccc5[nH]3)[C@H]3COC(=O)[C@H]23)OCO4)cc(OC)c1O |  |  | 58% | 3.5 µM |  |  | 3.3 µM | 17.5 µM | 0.9 µM | 100 µM | 1000 µM |  |
| COc1cc([C@@H]2c3cc4c(cc3[C@@H](Nc3ccc(NC(=O)C56CCC(C)(C(=O)O5)C6(C)C)cc3)[C@H]3COC(=O)[C@H]23)OCO4)cc(OC)c1O (stereo partly drawn) |  | 10 µM | 88% | 2.2 µM | 5600 µM | > 5 µM | 20 µM | > 1.25 µM |  |  |  |  |
